The text below walks through data of ChEMBL document CHEMBL1121685, “Development of new mitomycin C and porfiromycin analogues” (J Med Chem, 1981).

Each structure is given as a SMILES string.

Data set [1] has as its system Mus musculus. The data set is described as follows: Effect of compound on total white blood cell count in BDG1 male mice, after intraperitoneal administration at a dose of 12.8 mg/kg on day 7 (highest dose was twice the optimal dose). The format is functional.
Data set [2] deals with Mus musculus. Briefly: Minimum effective dose that show activity against P-388 murine leukemia cells in CDF1 female mice, after intraperitoneal administration (optimal dose is 6.4 mg/kg). Type of data set: functional. Conditions: P388, ip, read-out: MED. The method in brief:
(§1)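 10⁶ P-388 ascites cells implanted ip in CDF₁ female mice. Six mice per dose, 10 saline-injected controls, and a concurrent mitomycin C reference group. %T/C = median survival time of treated/control × 100. MED is the lowest dose giving %T/C > 125. Therapeutic ratio = optimal dose/MED.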

Data set [3] relates to Mus musculus. The data set is described as follows: Effect of compound on total white blood cell count in BDG1 male mice, after intraperitoneal administration at a dose of 12.8 mg/kg on day 5 (highest dose was twice the optimal dose). Type of data set: functional. The method in brief: (§2)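 BDG₁ male mice received a single ip dose on day 0. The dose series topped out at the LD₅₀ level, or at twice the optimal dose for some agents. Total white blood cell count was taken on days 3, 5 and 7 and expressed as % change from untreated controls. Significance was set at p ≤ 0.05 or p ≤ 0.01.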

In data set [4] the test system is Mus musculus. Briefly: Effect of compound on total white blood cell count in BDG1 male mice, after intraperitoneal administration at a dose of 6.4 mg/kg on day 5. The format is functional. In outline:
(§3)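 Single ip dose given on day 0 to BDG₁ male mice. Total white blood cell count measured on days 3, 5 and 7, expressed as % change from control. Highest dose was at the LD₅₀, or at twice the optimal dose where so footnoted. Significance reported at p ≤ 0.05 and p ≤ 0.01. D marks death of one or more mice.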

Data set [5] deals with Mus musculus. Briefly: Effect of compound on total white blood cell count in BDG1 male mice, after intraperitoneal administration at a dose of 6.4 mg/kg on day 3. Type of data set: functional. The method in brief: as §3
The test system of data set [6] is Mus musculus. Briefly: Antitumor activity against P-388 murine leukemia cells in CDF1 female mice after intraperitoneal administration at the specified optimal dose of 6.4 mg/kg. The format is functional.
Data set [7] has as its system Mus musculus. Briefly: Effect of compound on total white blood cell count in BDG1 male mice, after intraperitoneal administration at a dose of 12.8 mg/kg on day 3 (highest dose was twice the optimal dose). The format is functional. In outline: as §2
Data set [8] has as its system Mus musculus. Briefly: Effect of compound on total white blood cell count in BDG1 male mice, after intraperitoneal administration at a dose of 6.4 mg/kg on day 7. Type of data set: functional. The method in brief:
as §3

A short description of data set [9]: Therapeutic ratio is expressed as ratio of optimal dose and minimum effective dose. The format is ADME. The following applies: mouse; read-out: TR. In outline: as §1
The subject of data set [10] is Mus musculus. Briefly: Antitumor activity against P-388 murine leukemia cells in CDF1 female mice after intraperitoneal administration at the specified optimal dose of 51.2 mg/kg. Type of data set: functional.

Usually T/C stands for the result in the treated group divided by that in the control group, in per cent. Turning to `C=CCNC1=C(C)C(=O)C2=C(C1=O)[C@H](COC(N)=O)C1(OC)[C@@H]3N[C@@H]3CN21` (stereo partly specified), the Change was 6% in the data set on Mus musculus [1]; -42% with Mus musculus [3]; -37% in the data set on Mus musculus [4]; -35% in the data set with Mus musculus [5]; -33% with Mus musculus [7]; -0.6% in the data set with Mus musculus [8]. Moreover, in the data set on Mus musculus [2], the minimal effective dose worked out at 3.2 mg/kg. In addition, the T/C with Mus musculus [6] stood at 150%. The selectivity ratio in [9] was determined as 2.

Regarding `COC12[C@@H](COC(N)=O)C3=C(C(=O)C(C)=C(NCCCl)C3=O)N1C[C@@H]1[C@H]2N1C` (stereo partly specified), the T/C with Mus musculus [10] is on record as 205%. For the same compound, the selectivity ratio in [9] came to 8.
